Laboratory results reported in ChEMBL document CHEMBL3351518, “Synthesis and antibacterial activity of catecholate-ciprofloxacin conjugates” (Bioorg Med Chem, 2014).
≈ marks a conversion by molar mass, not a printed value.

Experiments:
[1] = test system: Pseudomonas aeruginosa; experiment: Antimicrobial activity against ciprofloxacin-resistant Pseudomonas aeruginosa AM 85 grown under succinate minimum medium in presence of 1 uM FeCl3 by broth microdilution method; format: functional
Procedure, shortened: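 Clinical efflux-mediated ciprofloxacin-resistant isolate AM 85, grown overnight at 35 °C in Tryptic Soy Broth and isolated on Tryptic Soy Agar. CLSI broth microdilution in succinate minimum medium, pH 7.0, supplemented with FeCl3 for iron-enriched conditions. Compounds were dissolved in DMSO (40 °C, 10 min sonication) and serially diluted two-fold, 0.0625–128. MIC is the highest dilution with clear wells.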

[2] = test system: Pseudomonas aeruginosa; experiment: Antimicrobial activity against ciprofloxacin-resistant Pseudomonas aeruginosa AM 85 grown under succinate minimum medium by broth microdilution method; format: functional
Procedure, shortened: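 AM 85 is a clinical isolate with efflux-mediated ciprofloxacin resistance. Overnight growth at 35 °C in Tryptic Soy Broth, then Tryptic Soy Agar plates. CLSI broth microdilution in iron-deprived succinate minimum medium, pH 7.0, with no iron added. Two-fold dilutions (0.0625–128) from a DMSO stock made with 40 °C warming and 10 min sonication. MIC read as the highest dilution with clear wells.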

[3] = Toxicity in human RBC assessed as induction of hemolysis after 1 hr relative to saponin; format: cell-based, Erythrocyte; conditions: red blood cells (RBC), read-out: Activity
Procedure, shortened: (§1)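 Human red blood cells were washed three times in TRIS buffer (10 mmol/l TRIS, 150 mmol/l NaCl, pH 7.4) and suspended at 0.5% (v/v). 15 µL of test or control solution was added to 235 µL suspension, in triplicate, with 1% saponin as 100% hemolysis and DMSO/TRIS as negative controls. Incubation was 1 h at 37 °C. After centrifugation, supernatant OD was read at 405 nm.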

[4] = test system: Pseudomonas aeruginosa; experiment: Antimicrobial activity against ciprofloxacin-resistant Pseudomonas aeruginosa AM 85 grown under Mueller-Hinton medium by broth microdilution method; format: functional
Procedure, shortened: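 AM 85 is a clinical isolate with efflux-mediated ciprofloxacin resistance. Grown overnight at 35 °C in Tryptic Soy Broth, then streaked on Tryptic Soy Agar. CLSI broth microdilution in cation-adjusted Mueller–Hinton broth, pH 7.3. DMSO stock (40 °C warming, 10 min sonication) diluted two-fold, 0.0625–128. MIC is the highest dilution with clear wells.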

[5] = test system: Pseudomonas aeruginosa; experiment: Antimicrobial activity against ciprofloxacin-sensitive Pseudomonas aeruginosa DSM 1117 grown under succinate minimum medium by broth microdilution method; format: functional
Procedure, shortened: (§2)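 Overnight cultures at 35 °C in Tryptic Soy Broth were streaked on Tryptic Soy Agar, and inocula were prepared per CLSI. Broth microdilution used two-fold serial dilutions of 0.0625–128 µg/mL from DMSO stocks made with gentle heating (40 °C) and 10 min sonication. Ciprofloxacin served as control in each series. MIC was the highest dilution with clear wells. Media: cation-adjusted Mueller–Hinton, pH 7.3; succinate minimum medium, pH 7.0, without or with 1 µM FeCl3 added.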

[6] = test system: Pseudomonas aeruginosa; experiment: Antimicrobial activity against ciprofloxacin-sensitive Pseudomonas aeruginosa DSM 1117 grown under succinate minimum medium in presence of 1 uM FeCl3 by broth microdilution method; format: functional; procedure, shortened: as §2
[7] = test system: Pseudomonas aeruginosa; experiment: Antimicrobial activity against ciprofloxacin-sensitive Pseudomonas aeruginosa DSM 1117 grown under Mueller-Hinton medium by broth microdilution method; format: functional; procedure, shortened: as §2
[8] = Toxicity in human RBC assessed as induction of hemolysis up to 384 ug/ml after 1 hr relative to saponin; format: cell-based, Erythrocyte; conditions: red blood cells (RBC), read-out: Activity; procedure, shortened: as §1
[9] = Toxicity in human RBC assessed as induction of hemolysis at 384 ug/ml after 1 hr relative to saponin; format: cell-based, Erythrocyte; conditions: red blood cells (RBC), read-out: Activity; procedure, shortened: as §1
[10] = Induction of iron complexation in mixed H2O/DMSO solvent mixture (0.2 mole fraction of DMSO) at 1:3 mixture of […] at 25 degC at 3.0 <pH <4.1 by UV-visible spectrophotometry; format: physicochemical
Procedure, shortened: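 UV–visible spectra of 1:3 iron(III):ligand solutions were recorded across pH in H2O/DMSO at 0.2 DMSO mole fraction, 25 °C. pH was adjusted by automatic titrator addition of 0.1 M KOH prepared in the same solvent. The glass electrode was calibrated by titrating 0.1 M HCl with KOH in H2O/DMSO.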

SMILES | MIC [1] | MIC [2] | hemolysis at 1 h [3] | MIC [4] | MIC [5] | MIC [6] | MIC [7] | hemolysis at 1 h [8] | hemolysis at 1 h, 384 ug/ml [9] | Activity [10]
O=C(O)c1cn(C2CC2)c2cc(N3CCNCC3)c(F)cc2c1=O [CIPROFLOXACIN] | 32 µg/mL | 16 µg/mL (≈ 48.3 µM) | < 10% | 16 µg/mL (≈ 48.3 µM) |  |  |  |  |  | 
O=C(CN1CCN(c2cc3c(cc2F)c(=O)c(C(=O)O)cn3C2CC2)CC1)OCC(CCCNC(=O)c1cccc(O)c1O)(CCCNC(=O)c1cccc(O)c1O)CCCNC(=O)c1cccc(O)c1O | > 128 µg/mL | > 128 µg/mL | < 10% | > 128 µg/mL | 8 µg/mL (≈ 8.02 µM) | 4 µg/mL | 8 µg/mL (≈ 8.02 µM) |  |  | 
O=C(CCCN1CCN(c2cc3c(cc2F)c(=O)c(C(=O)O)cn3C2CC2)CC1)OCC(CCCNC(=O)c1cccc(O)c1O)(CCCNC(=O)c1cccc(O)c1O)CCCNC(=O)c1cccc(O)c1O | > 128 µg/mL | > 128 µg/mL | < 10% | > 128 µg/mL | 64 µg/mL (≈ 62.4 µM) | 32 µg/mL | 64 µg/mL (≈ 62.4 µM) |  |  | 
O=C(CCN1CCN(c2cc3c(cc2F)c(=O)c(C(=O)O)cn3C2CC2)CC1)OCC(CCCNC(=O)c1cccc(O)c1O)(CCCNC(=O)c1cccc(O)c1O)CCCNC(=O)c1cccc(O)c1O | > 128 µg/mL | > 128 µg/mL | < 10% | > 128 µg/mL | > 128 µg/mL | 64 µg/mL | > 128 µg/mL |  |  | 
COC(=O)CN1CCN(c2cc3c(cc2F)c(=O)c(C(=O)O)cn3C2CC2)CC1 | > 128 µg/mL | > 128 µg/mL |  | > 128 µg/mL | 16 µg/mL (≈ 39.7 µM) | 16 µg/mL | 8 µg/mL (≈ 19.8 µM) | < 10% |  | 
O=C(O)CN1CCN(c2cc3c(cc2F)c(=O)c(C(=O)O)cn3C2CC2)CC1 | 16 µg/mL | 16 µg/mL (≈ 41.1 µM) |  | 16 µg/mL (≈ 41.1 µM) | 0.125 µg/mL (≈ 0.321 µM) | 0.125 µg/mL | 0.25 µg/mL (≈ 0.642 µM) |  | 40% | 
O=C(NCCCC(CCCNC(=O)c1cccc(O)c1O)(CCCNC(=O)c1cccc(O)c1O)C(=O)N1CCN(c2cc3c(cc2F)c(=O)c(C(=O)O)cn3C2CC2)CC1)c1cccc(O)c1O | > 128 µg/mL | > 128 µg/mL |  | > 128 µg/mL | > 128 µg/mL | > 128 µg/mL | > 128 µg/mL |  | 40% | 
O=C(O)c1cn(C2CC2)c2cc(N3CCN(C(=O)c4cccc(O)c4O)CC3)c(F)cc2c1=O | 32 µg/mL | 64 µg/mL (≈ 137 µM) |  | > 128 µg/mL | 32 µg/mL (≈ 68.5 µM) | 16 µg/mL | > 128 µg/mL | < 10% |  | Active
